Test results published in ChEMBL document CHEMBL4350958, “Rational Design of Short Peptide Variants by Using Kunitzin-RE, an Amphibian-Derived Bioactivity Peptide, for Acquired Potent Broad-Spectrum Antimicrobial and Improved Therapeutic Potential of Commensalism Coinfection of Pathogens” (J Med Chem, 2019).

Columns and labels:
[1] = Cytotoxicity against mouse RAW264.7 cells assessed as cell viability at 2 to 64 uM measured after 18 to 24 hrs by MTT assay relative to control; format: cell-based; settings: RAW264.7 cells, read-out: Activity
How it was run: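 MTT assay: RAW264.7 cells seeded at 1.0–2.0×10^4 per well and exposed to peptide (2–64 µM) for 18–24 h at 37 °C in 5% CO2. MTT (0.5 mg/mL) added for 4 h, formazan dissolved in DMSO, read at 570 nm. At least three independent experiments with triplicate wells.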

[2] = Therapeutic index, ratio of MHC10 for hemolytic activity in human RBC to MIC95 against methicillin-resistant Staphylococcus aureus ATCC 43300; format: toxicity; settings: human red blood cells (erythrocytes), read-out: TI
How it was run: (§1)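 Therapeutic index = MHC divided by MIC. MHC is the lowest concentration giving >10% lysis of human RBC (1 h, 37 °C, 1-128 µM, A576). MIC is 95% growth inhibition by broth microdilution: bacteria in MHB 24 h at 37 °C; Candida in MOPS-buffered RPMI 1640 at (0.5–1) × 10^3 CFU mL−1, 48 h at 28 °C.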

Candida albicans [3] = assay: Antifungal activity against Candida albicans cgmcc2.2086 measured after 48 hrs in presence of NaCl by broth microdilution method; format: functional; settings: cgmcc2.2086, 48 h
[4] = Conformational stability in 50% trifluoro-ethyl alcohol assessed as alpha-helical structural propensity by measuring absorption spectra at minimum dichroic band at 35 uM by CD spectra analysis; format: physicochemical
How it was run: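 CD spectra from 190 to 250 nm of peptide at 35 μM in 10 mM PBS, 30 mM SDS micelles or 50% TFE, recorded in a 1.0-mm quartz cell. Ellipticity was converted to mean residue ellipticity. Three independent scans, each averaged over more than 3 runs.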

Escherichia coli [5] = assay: Antibacterial activity against Escherichia coli ATCC 25922 measured after 18 to 24 hrs in presence of FeCl3; format: functional
Erythrocyte = assay: Hemolytic activity in human RBC measured after 1 hr; format: ADME, cell-based
How it was run: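 Fresh healthy-donor human erythrocytes at ~1% (v/v) in PBS pH 7.4, mixed 1:1 with peptide (1–128 µM), 1 h at 37 °C. After centrifugation at 1000×g, supernatant hemoglobin read at 576 nm. Untreated cells set 0% and 0.1% Triton X-100 set 100%. MHC defined as the concentration giving >10% hemolysis. Three or more independent experiments, triplicates.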

Staphylococcus aureus [6] = assay: Antibacterial activity against Staphylococcus aureus ATCC 29213 measured after 18 to 24 hrs in presence of CaCl2; format: functional
Candida tropicalis = assay: Antifungal activity against Candida tropicalis cgmcc2.1975 measured after 48 hrs by broth microdilution method; format: functional; settings: cgmcc2.1975, 48 h
How it was run: (§2)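 Modified CLSI M27-A2 microdilution. Yeast colonies were diluted in MOPS-buffered RPMI 1640 to a final (0.5–1) × 10^3 CFU mL−1 and mixed with an equal volume of peptide serially diluted in 0.2% BSA. After 48 h at 28 °C, MIC was read at A492 as the lowest concentration inhibiting 95% of growth. At least three independent experiments, each with three technical replicates.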

Staphylococcus aureus [7] = assay: Antibacterial activity against Staphylococcus aureus ATCC 25923 measured after 24 hrs; format: functional; settings: ATCC 25923, 24 h
How it was run: (§3)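 Broth microdilution modified from NCCLS. Mid-log bacteria at (0.5–1) × 10^5 CFU mL−1 in MHB, mixed with peptides serially diluted in 0.2% BSA. Incubated 24 h at 37 °C, read at A492. MIC taken as lowest concentration giving 95% growth inhibition. At least three independent experiments, each with three technical replicates.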

Candida albicans [8] = assay: Antifungal activity against Candida albicans cgmcc2.2086 measured after 48 hrs in presence of MgCl by broth microdilution method; format: functional; settings: cgmcc2.2086, 48 h
Escherichia coli [9] = assay: Antibacterial activity against Escherichia coli K99 measured after 24 hrs; format: functional; settings: K99, 24 h
How it was run: (§4)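 Broth microdilution adapted from NCCLS. Mid-log bacteria were diluted in MHB to a final (0.5–1) × 10^5 CFU mL−1. Peptides were serially diluted in 0.2% BSA and mixed with an equal volume of cells. After 24 h at 37 °C, MIC was read at A492 as the lowest concentration inhibiting 95% of growth. At least three independent experiments, each with three technical replicates.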

Staphylococcus aureus [10] = assay: Antibacterial activity against methicillin-resistant Staphylococcus aureus ATCC 43300 measured after 24 hrs; format: functional; settings: ATCC 43300, 24 h; how it was run: as §3
Escherichia coli [11] = assay: Bactericidal activity against Escherichia coli K99 incubated for 24 hrs followed by replating on agar plate and measured after overnight incubation; format: functional; settings: K99, 24 h, read-out: MBC>99.9
How it was run: (§5)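 Mid-log bacteria diluted in MHB to (0.5–1) × 10^5 CFU/mL and mixed 1:1 with peptide serially diluted in 0.2% BSA. After 24 h at 37 °C, 50 μL of each mixture was plated on agar and incubated overnight. MBC taken as the lowest concentration killing >99.9% of cells. At least three independent experiments, each with three technical replicates.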

Staphylococcus aureus [12] = assay: Antibacterial activity against Staphylococcus aureus ATCC 29213 measured after 18 to 24 hrs in presence of FeCl3; format: functional
Pseudomonas aeruginosa = assay: Antibacterial activity against Pseudomonas aeruginosa ATCC 27853 measured after 24 hrs; format: functional; settings: ATCC 27853, 24 h; how it was run: as §4
[13] = Therapeutic index, ratio of MHC10 for hemolytic activity in human RBC to MIC95 against Staphylococcus epidermidis ATCC 12228; format: toxicity; settings: human red blood cells (erythrocytes), read-out: TI; how it was run: as §1
Escherichia coli [14] = assay: Antibacterial activity against Escherichia coli ATCC 25922 measured after 18 to 24 hrs in presence of NaCl; format: functional
[15] = Therapeutic index, ratio of MHC10 for hemolytic activity in human RBC to MIC95 against Candida tropicalis cgmcc2.1975; format: toxicity; settings: human red blood cells (erythrocytes), read-out: TI; how it was run: as §1
Staphylococcus aureus [16] = assay: Antibacterial activity against Staphylococcus aureus ATCC 29213 measured after 18 to 24 hrs in presence of KCl; format: functional
[17] = Therapeutic index, ratio of MHC10 for hemolytic activity in human RBC to MIC95 against Candida albicans cgmcc2.2086; format: toxicity; settings: human red blood cells (erythrocytes), read-out: TI; how it was run: as §1
Staphylococcus aureus [18] = assay: Antibacterial activity against Staphylococcus aureus ATCC 29213 measured after 18 to 24 hrs in presence of NaCl; format: functional
Salmonella typhimurium = assay: Bactericidal activity against Salmonella typhimurium ATCC 14028 incubated for 24 hrs followed by replating on agar plate and measured after overnight incubation; format: functional, Salmonella enterica subsp. enterica serovar Typhimurium; settings: Salmonella enterica, ATCC 14028, 24 h; read-out: MBC>99.9; how it was run: as §5
Candida parapsilosis = assay: Antifungal activity against Candida parapsilosis cgmcc2.3989 measured after 48 hrs by broth microdilution method; format: functional; settings: Lodderomyces parapsilosis, cgmcc2.3989, 48 h; how it was run: as §2
Staphylococcus aureus [19] = assay: Antibacterial activity against Staphylococcus aureus ATCC 29213 measured after 18 to 24 hrs in presence of ZnCl2; format: functional
How it was run: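 MIC broth microdilution (MHB, 0.2% BSA peptide diluent, A492, 95% inhibition) run in the presence of physiological salts at final concentrations of 6 μM NH4Cl or 8 μM ZnCl2. Three independent assays, each with three technical replicates.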

[20] = tested on: Staphylococcus epidermidis; assay: Antibacterial activity against Staphylococcus epidermidis ATCC 12228 measured after 24 hrs; format: functional; settings: ATCC 12228, 24 h; how it was run: as §4

Substance | viability at up to 64 µM [1] | selectivity ratio [2] | MIC95 (Candida albicans [3]) | MIC95 (Escherichia coli [5]) | MHC10 (Erythrocyte) | MIC95 (Staphylococcus aureus [6]) | MIC95 (Candida tropicalis) | MIC95 (Staphylococcus aureus [7]) | MIC95 (Candida albicans [8]) | MIC95 (Escherichia coli [9]) | MIC95 (Staphylococcus aureus [10]) | MBC (Escherichia coli [11]) | MIC95 (Staphylococcus aureus [12]) | MIC95 (Pseudomonas aeruginosa) | selectivity ratio [13] | MIC95 (Escherichia coli [14]) | selectivity ratio [15] | MIC95 (Staphylococcus aureus [16]) | selectivity ratio [17] | MIC95 (Staphylococcus aureus [18]) | also measured
H-AARIILRPRFR-NH2 | 90 to 100% | 2 | > 128 µM | 16 µM | > 128 µM | > 128 µM | > 128 µM | > 128 µM | > 128 µM | 16 µM | > 128 µM | 32 µM | > 128 µM | > 128 µM | 2 | 128 µM | 2 | > 128 µM | 2 | > 128 µM | Stability [4]: Unstable; MBC (Salmonella typhimurium): 32 µM; MIC95 (Candida parapsilosis): > 128 µM; MIC95 (Staphylococcus aureus [19]): > 128 µM; MIC95 [20]: > 128 µM
H-AARIILRTRFR-NH2 | 90 to 100% | 16 | > 128 µM | 16 µM | > 128 µM | 64 µM | 32 µM | 16 µM | > 128 µM | 4 µM | 16 µM | 8 µM | 16 µM | > 128 µM | 16 | > 128 µM | 4 | 32 µM | 4 | > 128 µM | Activity [4]: 208 to 222 nm; MBC (Salmonella typhimurium): 32 µM; MIC95 (Candida parapsilosis): 64 µM; MIC95 (Staphylococcus aureus [19]): 16 µM; MIC95 [20]: 16 µM
H-AARIILRIRFR-NH2 | 90 to 100% | 64 | 32 µM | 4 µM | 128 µM | 16 µM | 4 µM | 2 µM | 16 µM | 4 µM | 2 µM | 4 µM | 2 µM | 16 µM | 64 | 8 µM | 25.4 | 2 µM | 25.4 | 8 µM | Activity [4]: 208 to 222 nm; MBC (Salmonella typhimurium): 4 µM; MIC95 (Candida parapsilosis): 4 µM; MIC95 (Staphylococcus aureus [19]): 2 µM; MIC95 [20]: 2 µM
H-AARIILRWFRR-NH2 | 90 to 100% | 53.8 | 16 µM | 2 µM | > 128 µM | 8 µM | 4 µM | 8 µM | 16 µM | 2 µM | 8 µM | 4 µM | 4 µM | 8 µM | 53.8 | 8 µM | 50.8 | 4 µM | 50.8 | 32 µM | Activity [4]: 208 to 222 nm; MBC (Salmonella typhimurium): 8 µM; MIC95 (Candida parapsilosis): 4 µM; MIC95 (Staphylococcus aureus [19]): 2 µM; MIC95 [20]: 2 µM
